# Tested on: A549
# Assay: Cytotoxicity against human A549 cells after 48 hrs by SRB assay
# Assay type: functional, cell-based
# Details: A549, 48 h
# Method in brief: (§1)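 Cells from ATCC were seeded and left 24 h at 37 °C under 5% CO2. Attached cells were then exposed for 48 h to serial dilutions of 30, 10, 3, 1, 0.3 and 0.1 μM. Cells were fixed with cold 10% TCA at 4 °C for 1 h and stained with 0.4% SRB for 30 min at room temperature. Dye was solubilized in 10 mM Tris base (pH 10.5) and absorbance read at 520 nm. Etoposide served as positive control. IC50 is the mean ± SD of three independent experiments.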
row,SMILES,IC50 [µM]
1,CC(=O)OC[C@@]1(O)CC[C@@H]2C(CO[C@@H]3O[C@H](CO)[C@@H](O)[C@H](O)[C@H]3OC(=O)/C=C/c3ccc(O)cc3)=CO[C@@H](OC(=O)CC(C)C)[C@@H]21,> 10
2,CCC(C)C(=O)O[C@@H]1OC=C(CO[C@@H]2O[C@H](CO)[C@@H](O)[C@H](O)[C@H]2OC(=O)/C=C/c2ccc(O)cc2)[C@H]2CC[C@](O)(CO)[C@@H]12 (some centres not stated),3.8
3,CC(C)CC(=O)O[C@@H]1OC=C(CO[C@@H]2O[C@H](CO)[C@@H](O)[C@H](O)[C@H]2O)[C@H]2C[C@H](O)[C@](O)(CO)[C@@H]12,> 10
4,COc1cc([C@@H]2c3cc4c(cc3[C@@H](O[C@@H]3O[C@@H]5CO[C@@H](C)O[C@H]5[C@H](O)[C@H]3O)[C@H]3COC(=O)[C@H]23)OCO4)cc(OC)c1O [ETOPOSIDE],1.1

# Tested on: BV-2
# Assay: Antineuroinflammatory activity in mouse BV2 cells assessed as inhibition of LPS-induced nitric oxide production pretreated for 30 mins followed by LPS-stimulation after 24 hrs by Griess assay
# Assay type: functional, cell-based
# Details: not given
# Method in brief: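 BV-2 microglia were pretreated with compound for 30 min, then stimulated with LPS (100 ng/mL) for 24 h. Nitrite in the supernatant was mixed with an equal volume of Griess reagent (1% sulfanilamide, 0.1% naphthylethylenediamine in 5% phosphoric acid) for 10 min and read at 570 nm. Values were quantified against a sodium nitrite standard curve. L-NMMA served as positive control. IC50 is the concentration giving 50% inhibition of NO production; three independent experiments.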
row,SMILES,IC50 [µM]
1,CC(=O)OC[C@@]1(O)CC[C@@H]2C(CO[C@@H]3O[C@H](CO)[C@@H](O)[C@H](O)[C@H]3OC(=O)/C=C/c3ccc(O)cc3)=CO[C@@H](OC(=O)CC(C)C)[C@@H]21,29.8
2,CCC(C)C(=O)O[C@@H]1OC=C(CO[C@@H]2O[C@H](CO)[C@@H](O)[C@H](O)[C@H]2OC(=O)/C=C/c2ccc(O)cc2)[C@H]2CC[C@](O)(CO)[C@@H]12 (some centres not stated),1.25 to 1.3
3,CC(C)CC(=O)O[C@@H]1OC=C(CO[C@@H]2O[C@H](CO)[C@@H](O)[C@H](O)[C@H]2O)[C@H]2C[C@H](O)[C@](O)(CO)[C@@H]12,112
4,CNC(=N)NCCC[C@H](N)C(=O)O [TILARGININE],13.2

# Tested on: not listed separately
# Assay: Cytotoxicity against rat C6 cells assessed as cell viability at 20 uM after 24 hrs by MTT assay relative to control
# Assay type: cell-based
# Details: read-out: Activity
# Method in brief: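 C6 glioma cells were kept in DMEM with 10% FBS and seeded at 1 × 10^5 cells/well. After 24 h, cells were treated with 20 μM compound in DMEM with 2% FBS for 24 h. MTT reagent was added for 1 h at 37 °C, formazan dissolved in DMSO and absorbance read at 570 nm. Results are percent, mean ± SD of three independent experiments.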
row,SMILES,"viability at 24 h, 20 µM [%]"
1,CC(=O)OC[C@@]1(O)CC[C@@H]2C(CO[C@@H]3O[C@H](CO)[C@@H](O)[C@H](O)[C@H]3OC(=O)/C=C/c3ccc(O)cc3)=CO[C@@H](OC(=O)CC(C)C)[C@@H]21,120
2,CCC(C)C(=O)O[C@@H]1OC=C(CO[C@@H]2O[C@H](CO)[C@@H](O)[C@H](O)[C@H]2OC(=O)/C=C/c2ccc(O)cc2)[C@H]2CC[C@](O)(CO)[C@@H]12 (some centres not stated),101
3,CC(C)CC(=O)O[C@@H]1OC=C(CO[C@@H]2O[C@H](CO)[C@@H](O)[C@H](O)[C@H]2O)[C@H]2C[C@H](O)[C@](O)(CO)[C@@H]12,116
4,CCCCC/C=C/C(=O)CCc1ccc(O)c(OC)c1 [SHOGAOL],98.8

# Tested on: SK-MEL-2
# Assay: Cytotoxicity against human SK-MEL-2 cells after 48 hrs by SRB assay
# Assay type: functional, cell-based
# Details: SK-MEL-2, 48 h
# Method in brief: as §1
row,SMILES,IC50 [µM]
1,CC(=O)OC[C@@]1(O)CC[C@@H]2C(CO[C@@H]3O[C@H](CO)[C@@H](O)[C@H](O)[C@H]3OC(=O)/C=C/c3ccc(O)cc3)=CO[C@@H](OC(=O)CC(C)C)[C@@H]21,> 10
2,CCC(C)C(=O)O[C@@H]1OC=C(CO[C@@H]2O[C@H](CO)[C@@H](O)[C@H](O)[C@H]2OC(=O)/C=C/c2ccc(O)cc2)[C@H]2CC[C@](O)(CO)[C@@H]12 (some centres not stated),1.4
3,CC(C)CC(=O)O[C@@H]1OC=C(CO[C@@H]2O[C@H](CO)[C@@H](O)[C@H](O)[C@H]2O)[C@H]2C[C@H](O)[C@](O)(CO)[C@@H]12,> 10
4,COc1cc([C@@H]2c3cc4c(cc3[C@@H](O[C@@H]3O[C@@H]5CO[C@@H](C)O[C@H]5[C@H](O)[C@H]3O)[C@H]3COC(=O)[C@H]23)OCO4)cc(OC)c1O [ETOPOSIDE],0.2

# Tested on: BT-549
# Assay: Cytotoxicity against human BT549 cells after 48 hrs by SRB assay
# Assay type: functional, cell-based
# Details: BT-549, 48 h
# Method in brief: as §1
row,SMILES,IC50 [µM]
1,CC(=O)OC[C@@]1(O)CC[C@@H]2C(CO[C@@H]3O[C@H](CO)[C@@H](O)[C@H](O)[C@H]3OC(=O)/C=C/c3ccc(O)cc3)=CO[C@@H](OC(=O)CC(C)C)[C@@H]21,> 10
2,CCC(C)C(=O)O[C@@H]1OC=C(CO[C@@H]2O[C@H](CO)[C@@H](O)[C@H](O)[C@H]2OC(=O)/C=C/c2ccc(O)cc2)[C@H]2CC[C@](O)(CO)[C@@H]12 (some centres not stated),1.3
3,CC(C)CC(=O)O[C@@H]1OC=C(CO[C@@H]2O[C@H](CO)[C@@H](O)[C@H](O)[C@H]2O)[C@H]2C[C@H](O)[C@](O)(CO)[C@@H]12,> 10
4,COc1cc([C@@H]2c3cc4c(cc3[C@@H](O[C@@H]3O[C@@H]5CO[C@@H](C)O[C@H]5[C@H](O)[C@H]3O)[C@H]3COC(=O)[C@H]23)OCO4)cc(OC)c1O [ETOPOSIDE],1

# Tested on: not listed separately
# Assay: Cytotoxicity against mouse BV2 cells assessed as cell viability at 20 uM by MTT assay relative to control
# Assay type: cell-based, BV-2
# Details: read-out: Activity
# Method in brief: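 Viability of LPS-activated BV-2 cells was measured after 24 h treatment with 20 μM compound. Read-out was MTT, expressed as percent. Values are means ± SD of three independent experiments.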
row,SMILES,viability at 20 µM [%]
1,CC(=O)OC[C@@]1(O)CC[C@@H]2C(CO[C@@H]3O[C@H](CO)[C@@H](O)[C@H](O)[C@H]3OC(=O)/C=C/c3ccc(O)cc3)=CO[C@@H](OC(=O)CC(C)C)[C@@H]21,143
2,CCC(C)C(=O)O[C@@H]1OC=C(CO[C@@H]2O[C@H](CO)[C@@H](O)[C@H](O)[C@H]2OC(=O)/C=C/c2ccc(O)cc2)[C@H]2CC[C@](O)(CO)[C@@H]12 (some centres not stated),136
3,CC(C)CC(=O)O[C@@H]1OC=C(CO[C@@H]2O[C@H](CO)[C@@H](O)[C@H](O)[C@H]2O)[C@H]2C[C@H](O)[C@](O)(CO)[C@@H]12,103
4,CNC(=N)NCCC[C@H](N)C(=O)O [TILARGININE],120

# Tested on: C6
# Assay: Induction of NGF secretion in rat C6 cells at 20 uM after 24 hrs by ELISA relative to control
# Assay type: functional
# Details: not given
# Method in brief: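 C6 glioma cells were seeded at 1 × 10^5 cells/well in DMEM with 10% FBS. After 24 h, cells were exposed to 20 μM compound in DMEM with 2% FBS for 24 h. NGF secreted into the conditioned medium was measured by ELISA as percent of untreated control (100%). 6-Shogaol served as positive control. Data are mean ± SD of three independent experiments in triplicate.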
row,SMILES,Activity [%]
1,CC(=O)OC[C@@]1(O)CC[C@@H]2C(CO[C@@H]3O[C@H](CO)[C@@H](O)[C@H](O)[C@H]3OC(=O)/C=C/c3ccc(O)cc3)=CO[C@@H](OC(=O)CC(C)C)[C@@H]21,158.7
2,CCC(C)C(=O)O[C@@H]1OC=C(CO[C@@H]2O[C@H](CO)[C@@H](O)[C@H](O)[C@H]2OC(=O)/C=C/c2ccc(O)cc2)[C@H]2CC[C@](O)(CO)[C@@H]12 (some centres not stated),145.4
3,CC(C)CC(=O)O[C@@H]1OC=C(CO[C@@H]2O[C@H](CO)[C@@H](O)[C@H](O)[C@H]2O)[C@H]2C[C@H](O)[C@](O)(CO)[C@@H]12,107.4
4,CCCCC/C=C/C(=O)CCc1ccc(O)c(OC)c1 [SHOGAOL],146.3

# Tested on: SK-OV-3
# Assay: Cytotoxicity against human SKOV3 cells after 48 hrs by SRB assay
# Assay type: functional, cell-based
# Details: SK-OV-3, 48 h
# Method in brief: as §1
row,SMILES,IC50 [µM]
1,CC(=O)OC[C@@]1(O)CC[C@@H]2C(CO[C@@H]3O[C@H](CO)[C@@H](O)[C@H](O)[C@H]3OC(=O)/C=C/c3ccc(O)cc3)=CO[C@@H](OC(=O)CC(C)C)[C@@H]21,> 10
2,CCC(C)C(=O)O[C@@H]1OC=C(CO[C@@H]2O[C@H](CO)[C@@H](O)[C@H](O)[C@H]2OC(=O)/C=C/c2ccc(O)cc2)[C@H]2CC[C@](O)(CO)[C@@H]12 (some centres not stated),1.9
3,CC(C)CC(=O)O[C@@H]1OC=C(CO[C@@H]2O[C@H](CO)[C@@H](O)[C@H](O)[C@H]2O)[C@H]2C[C@H](O)[C@](O)(CO)[C@@H]12,> 10
4,COc1cc([C@@H]2c3cc4c(cc3[C@@H](O[C@@H]3O[C@@H]5CO[C@@H](C)O[C@H]5[C@H](O)[C@H]3O)[C@H]3COC(=O)[C@H]23)OCO4)cc(OC)c1O [ETOPOSIDE],2.9

# From ChEMBL document CHEMBL4130405, “Iridoid Glycosides from the Twigs of Sambucus williamsii var. coreana and Their Biological Activities” (J Nat Prod, 2017)
